# Results collected from several papers.
# Each line is one published result; the experiments were not run side by side. pEC50, pIC50: −log10 of the molar value.
# Organism: Plasmodium falciparum
# Observed: parasite growth
SMILES,method,strain,tested at,time,setting,quantity,value
CCOC(=O)c1cn(CC)c2cc(N3CCC(C)CC3)c(F)cc2c1=O,,3D7,,72 h,blood stage,pEC50,7.55
O=C(Nc1ccc(F)cc1C(=O)O)c1ccc(-c2ccccc2)cc1,,NF54,2 µM,48 h,gametocyte,inhibition,43.5%
COc1ccc(Nc2ccnc3cc(-c4ccc(S(=O)(=O)N5CCN(C)CC5)cc4)ccc23)cc1Cl,,D6,,,"drug-resistant strain, blood stage",pEC50,7.92
CCCC1CCN(c2cc3c(cc2F)c(=O)c(-c2nc(C)no2)cn3CC)CC1,,3D7,,72 h,blood stage,pEC50,8.10
c1cnc(Nc2ccnc3cc(-c4cn[nH]c4)ccc23)cn1,,D6,,,"drug-resistant strain, blood stage",pEC50,6.03
Cc1cccc(C(=O)O)c1NC(=O)c1cccc(-c2ccccc2)c1,,NF54,2 µM,48 h,gametocyte,inhibition,31.8%
CN1CCN(c2ccnc(Nc3ccc4c(Nc5ccc(OCc6cccc(F)c6)c(Cl)c5)ccnc4c3)n2)CC1,,D6,,,"drug-resistant strain, blood stage",pEC50,7.60
c1ccc2sc(-c3ccnc(Nc4ccc(CN5CCC(N6CCCC6)CC5)cc4)n3)cc2c1,SYBR Green,3D7,1 µM,,blood stage,inhibition,> 75%
CCN(CC)CCCC(C)Nc1ccnc2cc(Cl)ccc12 (centres unmarked),,D6,,,blood stage,pIC50,8.00
CCNC(=O)c1cn(CC)c2cc(N3CCC(C)CC3)c(F)cc2c1=O,,3D7,,72 h,blood stage,pEC50,6.32
COc1cnc(Nc2ccnc3cc(-c4ccc(S(=O)(=O)N5CCN(C)CC5)cc4)ccc23)cn1,,D6,,,"drug-resistant strain, blood stage",pEC50,6.89
O=C(Nc1cc(F)ccc1C(=O)O)c1ccc(-c2ccccc2)cc1,SYBR Green,NF54,10 µM,96 h,blood stage,inhibition,17.2%
COc1ccc(Nc2ccnc3cc(Nc4nccc(N5CCN(C)CC5)n4)ccc23)cc1Cl,,D6,,,"drug-resistant strain, blood stage",pEC50,7.00
O=C(Nc1c(F)cccc1C(=O)O)c1ccc(-c2ccccc2)cc1,SYBR Green,NF54,10 µM,96 h,blood stage,inhibition,6.4%
CCn1cc(-c2nnc(-c3cccnc3)o2)c(=O)c2cc(F)c(N3CCC(C)CC3)cc21,,3D7,,72 h,blood stage,pEC50,< 5.00
Cc1ccc(-c2ccccc2C(=O)Nc2c(C)cccc2C(=O)O)cc1,,NF54,2 µM,48 h,gametocyte,inhibition,55%
CCn1cc(-c2nc(C)no2)c(=O)c2cc(F)c(N3CCC(C)(C)CC3)cc21,,3D7,,72 h,blood stage,pEC50,5.83
